The term inhibition in vivo denotes how much of the control response was suppressed. Broadly, the IC50 is the point on the concentration scale where inhibition reaches its midpoint. Lower therefore signals greater potency in that assay.

Consider twelve molecules from ChEMBL document CHEMBL4152268, “Synthesis of proline derived benzenesulfonamides: A potent anti-Trypanosoma brucei gambiense agent” (Eur J Med Chem, 2018).

Series [1] has as its system Rattus norvegicus. Put plainly: Antiinflammatory activity in rat assessed as inhibition of carrageenan-induced paw edema at 100 mg/kg, po administered 1 hr followed by carrageenan challenge measured at 0.5 hrs by plethysmometer relative to control. It counts as functional. The procedure, abridged:
(§1)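 Rats dosed orally (test compounds 100 mg/kg; indomethacin reference 25 mg/kg). One hour later, 1% carrageenan suspension (0.05 mL/animal) was injected sub-plantar into the right hind paw. Paw size was measured by mercury-displacement plethysmometer, calibrated beforehand, at intervals after injection. Activity was calculated as percentage decrease in carrageenan-induced edema relative to control.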
(In general: The carrageenan paw model is a standard test of acute inflammation.)

The subject of series [2] is Rattus norvegicus. Put plainly: Antiinflammatory activity in rat assessed as inhibition of carrageenan-induced paw edema at 100 mg/kg, po administered 1 hr followed by carrageenan challenge measured at 1 hr by plethysmometer relative to control. The format is functional. The procedure, abridged: as §1
The test system of another series is Mus musculus. Put plainly: Toxicity in ip dosed mouse measured over 72 hrs. It counts as organism-based. Conditions: in vivo. The method in brief: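 Male mice, grouped, given graded intraperitoneal doses; watched continuously 6 h, then kept under observation to 72 h, monitored 4 times daily, with behavioural changes and deaths recorded. Humane endpoints applied, with CO2 euthanasia. Percentage death per dose converted to probits to derive LD50 (μM/kg); mortality rate = dead/group size ×100.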

Series [3] concerns Trypanosoma brucei gambiense. Put plainly: Antitrypanosomal activity against Trypanosoma brucei gambiense GUTat 3.1 after 72 hrs by Alamar Blue assay. It counts as functional, organism-based. The following applies: GUTat 3.1, 72 h. The method in brief:
(§2)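 T. b. gambiense GUTat 3.1 was cultured in supplemented IMDM with 10% heat-inactivated FBS at 37 °C under 5.0% CO2/95% air. Parasites were seeded in 96-well plates, and compound in 5.0% DMSO was added for 72 h. Alamar Blue was then added for 3-6 h and fluorescence read (ex 528/20, em 590/35 nm). IC50 was obtained from the plate-reader software.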
For orientation: Alamar Blue is a resazurin reagent that responds to reducing activity.

In series [4] the test system is Rattus norvegicus. Put plainly: Antiinflammatory activity in rat assessed as inhibition of carrageenan-induced paw edema at 100 mg/kg, po administered 1 hr followed by carrageenan challenge measured at 3 hrs by plethysmometer relative to control. The format is functional. The method in brief: as §1
The test system of series [5] is Rattus norvegicus. Put plainly: Antiinflammatory activity in rat assessed as inhibition of carrageenan-induced paw edema at 100 mg/kg, po administered 1 hr followed by carrageenan challenge measured at 2 hrs by plethysmometer relative to control. The format is functional. The procedure, abridged:
as §1

The subject of series [6] is Trypanosoma brucei brucei. Put plainly: Antitrypanosomal activity against Trypanosoma brucei brucei after 48 hrs by Alamar blue assay. It counts as functional, organism-based.
Series [7] relates to Trypanosoma brucei gambiense. Put plainly: Antitrypanosomal activity against Trypanosoma brucei gambiense. The format is functional, organism-based. The procedure, abridged:
as §2

For series [8], the system named is Rattus norvegicus. Put plainly: Antiinflammatory activity in rat assessed as inhibition of carrageenan-induced paw edema at 25 mg/kg, po administered 1 hr followed by carrageenan challenge measured at 0.5 hrs by plethysmometer relative to control. The format is functional. The method in brief: as §1
The test system of series [9] is Rattus norvegicus. Put plainly: Antiinflammatory activity in rat assessed as inhibition of carrageenan-induced paw edema at 25 mg/kg, po administered 1 hr followed by carrageenan challenge measured at 3 hrs by plethysmometer relative to control. The format is functional. The method in brief:
as §1

Series [10] deals with Rattus norvegicus. Put plainly: Antiinflammatory activity in rat assessed as inhibition of carrageenan-induced paw edema at 25 mg/kg, po administered 1 hr followed by carrageenan challenge measured at 2 hrs by plethysmometer relative to control. The format is functional. The procedure, abridged:
as §1

Series [11] concerns Rattus norvegicus. Put plainly: Antiinflammatory activity in rat assessed as inhibition of carrageenan-induced paw edema at 25 mg/kg, po administered 1 hr followed by carrageenan challenge measured at 1 hr by plethysmometer relative to control. The format is functional. The method in brief: as §1

Take `Cc1ccccc1S(=O)(=O)N1CCC[C@H]1C(=O)Nc1ccc(C(=O)O)cc1`: the inhibition in vivo at 100 mg/kg in the series on Rattus norvegicus [1] is 35.8%; with Rattus norvegicus [2], 39.4%; in the series with Rattus norvegicus [4] it was 40%; in the series with Rattus norvegicus [5], 36.3%. Further, the LD50 in the series with Mus musculus came to 13.09 µM/g. The molecule further displayed an IC50 in series [3] of 134 nM.

In [6], `CCCCN(CCCC)c1c([N+](=O)[O-])cc(S(=O)(=O)Nc2ccccc2)cc1[N+](=O)[O-]` displayed an IC50 of 120 nM.

On to `Cc1ccc(S(=O)(=O)N2CCC[C@H]2C(=O)Nc2ccc(C(=O)O)cc2)cc1`, for which the inhibition in vivo at 100 mg/kg in the series on Rattus norvegicus [1] was found to be 28.8%; in the series with Rattus norvegicus [2] it was 31.5%; in the series on Rattus norvegicus [4] it was 35.3%; in the series with Rattus norvegicus [5] it was 36.3%. This molecule also gave an LD50 in the series with Mus musculus of 11.92 µM/g. This molecule registered an IC50 in series [3] of 101 nM.

In turn, `CCS(=O)(=O)N1CCCc2cc(NS(=O)(=O)c3ccccc3F)ccc21` returned an IC50 in [7] of 1300 nM.

For the molecule `COc1ccc2c(c1)c(CC(=O)O)c(C)n2C(=O)c1ccc(Cl)cc1` [INDOMETHACIN], the inhibition in vivo at 25 mg/kg in the series on Rattus norvegicus [8] amounted to 56.9%; with Rattus norvegicus [9] it was 63.6%; in the series with Rattus norvegicus [10], 64.8%; with Rattus norvegicus [11], 63.5%.

With `O=C(O)c1ccc(NC(=O)[C@@H]2CC(O)CN2S(=O)(=O)c2ccc([N+](=O)[O-])cc2)cc1` (stereo partly specified), the inhibition in vivo at 100 mg/kg turned out to be 44.1% in the series with Rattus norvegicus [1], 48.5% in the series on Rattus norvegicus [2], 62.8% with Rattus norvegicus [4] and 52.2% in the series with Rattus norvegicus [5]. In addition, the LD50 in the series with Mus musculus came to 10.28 µM/g. Also, the IC50 in series [3] is 144 nM.

For `O=C(O)c1ccc(NC(=O)[C@@H]2CCCN2S(=O)(=O)c2ccccc2)cc1`, the inhibition in vivo at 100 mg/kg is 23.6% with Rattus norvegicus [1], 26.3% with Rattus norvegicus [2], 31.1% in the series with Rattus norvegicus [4] and 29.4% with Rattus norvegicus [5]. In addition, the LD50 in the series on Mus musculus amounted to 10.06 µM/g. The same molecule registered an IC50 in [3] of 159 nM.

Take `Cc1ccccc1S(=O)(=O)N1CC(O)C[C@H]1C(=O)Nc1ccc(C(=O)O)cc1` (stereo partly specified): the inhibition in vivo at 100 mg/kg with Rattus norvegicus [1] was determined as 38.6%; with Rattus norvegicus [2], 21.2%; with Rattus norvegicus [4], 25.3%; in the series on Rattus norvegicus [5], 23.4%. In addition, the LD50 in the series with Mus musculus is 9.98 µM/g. Besides, the midpoint of inhibition in series [3], the IC50, lay at 157 nM.

For `Nc1nc(N)nc(Nc2ccc([As]3SCC(CO)S3)cc2)n1` (stereo unspecified) [MELARSOPROL], the LD50 in the series with Mus musculus turned out to be 8.75 µM/g. Moreover, in series [3], half-maximal inhibition (IC50) required 5 nM.

On to `Cc1ccc(S(=O)(=O)N2CC(O)C[C@H]2C(=O)Nc2ccc(C(=O)O)cc2)cc1` (stereo partly specified), for which the inhibition in vivo at 100 mg/kg with Rattus norvegicus [1] was determined as 58%; in the series on Rattus norvegicus [2], 60%; with Rattus norvegicus [4] it was 84%; in the series on Rattus norvegicus [5], 67.2%. Besides, in the series on Mus musculus, the LD50 was determined as 12.01 µM/g. Besides, the IC50 in series [3] was found to be 155 nM.

With `O=C(O)c1ccc(NC(=O)[C@@H]2CCCN2S(=O)(=O)c2ccc([N+](=O)[O-])cc2)cc1`, the inhibition in vivo at 100 mg/kg was 42.1% with Rattus norvegicus [1], 45.9% with Rattus norvegicus [2], 52.3% in the series on Rattus norvegicus [4] and 50.1% in the series with Rattus norvegicus [5]. This molecule also showed an LD50 in the series on Mus musculus of 8.65 µM/g. This molecule also displayed an IC50 in [3] of 2 nM.

For `O=C(O)c1ccc(NC(=O)[C@@H]2CC(O)CN2S(=O)(=O)c2ccccc2)cc1` (stereo partly specified), the inhibition in vivo at 100 mg/kg with Rattus norvegicus [1] came to 33.9%; in the series on Rattus norvegicus [2], 24.7%; with Rattus norvegicus [4], 1.85%; in the series on Rattus norvegicus [5], 27.3%. Moreover, the LD50 in the series with Mus musculus stood at 12.07 µM/g. This molecule also showed an IC50 in [3] of 160 nM.
